Measured values as given in ChEMBL document CHEMBL1777774, “A novel, broad-spectrum antitumor compound containing the 1-hydroxycyclohexa-2,5-dien-4-one group: the disclosure of a new antitumor pharmacophore in protoapigenone 1” (Bioorg Med Chem Lett, 2011).

Assays:
MCF7 = assay: Antitumor activity against human MCF7 cells assessed as cell proliferation after 24 hrs by MTT assay; format: functional, cell-based; settings: MCF7, 24 h
How it was run: (§1)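 Cells seeded at 2000 per well in 96-well plates and allowed to adhere. Compounds in DMSO, diluted in culture medium, added at 0.1–100 μM (eight wells per concentration) for 24 h. DMSO vehicle control. MTT 0.5 mg/mL (in PBS) for 4 h, then medium removed and DMSO added, absorbance read at 570 nm. IC50 from concentration vs percent absorbance plot. Mean ± SD, n = 4.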

MDA-MB-231 = assay: Antitumor activity against human MDA-MB-231 cells assessed as cell proliferation after 24 hrs by MTT assay; format: functional, cell-based; settings: MDA-MB-231, 24 h; how it was run: as §1
SK-OV-3 = assay: Antitumor activity against human SKOV3 cells assessed as cell proliferation after 24 hrs by MTT assay; format: functional, cell-based; settings: SK-OV-3, 24 h; how it was run: as §1
PC-3 = assay: Antitumor activity against human PC3 cells assessed as cell proliferation after 24 hrs by MTT assay; format: functional, cell-based; settings: PC-3, 24 h; how it was run: as §1
HepG2 = assay: Antitumor activity against human HepG2 cells assessed as cell proliferation after 24 hrs by MTT assay; format: functional, cell-based; settings: HepG2, 24 h; how it was run: as §1
PANC-1 = assay: Antitumor activity against human PANC1 cells assessed as cell proliferation after 24 hrs by MTT assay; format: functional, cell-based; settings: PANC-1, 24 h; how it was run: as §1
RPMI-8226 = assay: Antitumor activity against human RPMI8226 cells assessed as cell proliferation after 24 hrs by MTT assay; format: functional, cell-based; settings: RPMI-8226, 24 h; how it was run: as §1
U-266 = assay: Antitumor activity against human U266 cells assessed as cell proliferation after 24 hrs by MTT assay; format: functional, cell-based; settings: U-266, 24 h; how it was run: as §1
HEK293 = assay: Cytotoxicity against human HEK293 cells assessed as cell proliferation after 24 hrs by MTT assay; format: cell-based; settings: HEK293, 24 h; how it was run: as §1
PBMC = assay: Cytotoxicity against human PBMC assessed as cell proliferation after 24 hrs by MTT assay; format: cell-based; how it was run: as §1
H22 = assay: Antitumor activity against mouse H22 tumor-nearing ICR mouse assessed as inhibition of tumor growth at 10 mg/kg, ip for 7 days measured on day 9; format: functional; settings: route intraperitoneal
How it was run: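 ICR mice given H22 ascites cells from serial passage, 0.2 ml of 1×10^7 cells/ml injected subcutaneously into right flank, 10 mice per group. From day 2, 10 mg/kg/day ip in 10% ethanol (10 ml/kg) for 7 days. Cyclophosphamide 10 mg/kg as reference, vehicle-treated tumor model group. Killed day 9, tumors weighed. Inhibition = (model − treated tumor weight)/model weight × 100%.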

Mus musculus [1] = assay: Toxicity in […] H22 tumor-nearing ICR mouse assessed as white blood cell count at 10 mg/kg, ip for 7 days measured on day 9 relative to control; format: organism-based; set-up: dose 10 mg/kg, route intraperitoneal; settings: in vivo, 168 h
How it was run: (§2)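 H22-bearing ICR mice (10 per group, plus a saline-injected normal group) dosed ip at 10 mg/kg/day in 10% ethanol for 7 days from day 2. Vehicle given to controls. On day 9 blood was taken for WBC count, and body weight, thymus and spleen were weighed. Thymus or spleen index = organ weight (mg)/body weight (g).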

Mus musculus [2] = assay: Toxicity in […] H22 tumor-nearing ICR mouse assessed as thymus index at 10 mg/kg, ip for 7 days measured on day 9 relative to control; format: organism-based; set-up: dose 10 mg/kg, route intraperitoneal; settings: in vivo, 168 h; how it was run: as §2
Mus musculus [3] = assay: Toxicity in […] H22 tumor-nearing ICR mouse assessed as spleen index at 10 mg/kg, ip for 7 days measured on day 9 relative to control; format: organism-based; set-up: dose 10 mg/kg, route intraperitoneal; settings: in vivo, 168 h; how it was run: as §2
Mus musculus [4] = assay: Toxicity in […] H22 tumor-nearing ICR mouse assessed as body weight at 10 mg/kg, ip for 7 days measured on day 9 relative to control; format: organism-based; set-up: dose 10 mg/kg, route intraperitoneal; settings: in vivo, 168 h; how it was run: as §2
Mus musculus [5] = assay: Toxicity in […] H22 tumor-nearing ICR mouse assessed as decrease in total nucleated bone marrow cells at 10 mg/kg, ip for 7 days measured on day 9; format: organism-based; set-up: dose 10 mg/kg, route intraperitoneal; scale not given: the % may be the effect or the level left; settings: in vivo, 168 h
How it was run: (§3)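 H22-bearing ICR mice dosed ip 10 mg/kg/day in 10% ethanol for 7 days from day 2, with vehicle controls. Killed day 9 and femoral marrow flushed. Nucleated cells counted with a Coulter Counter. Granulocytic and erythroid cells per femur counted on May-Grünwald-Giemsa-stained marrow smears.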

Mus musculus [6] = assay: Toxicity in […] H22 tumor-nearing ICR mouse assessed as decrease in ratio of granulocytic and erythroid cell system at 10 mg/kg, ip for 7 days measured on day 9; format: organism-based, Erythrocyte; set-up: dose 10 mg/kg, route intraperitoneal; scale not given: the % may be the effect or the level left; settings: in vivo, 168 h; how it was run: as §3

Row | Structure (SMILES) | IC50 (MCF7) | IC50 (MDA-MB-231) | IC50 (SK-OV-3) | IC50 (PC-3) | IC50 (HepG2) | IC50 (PANC-1) | IC50 (RPMI-8226) | IC50 (U-266) | IC50 (HEK293) | IC50 (PBMC) | inhibition in vivo at 10 mg/kg (H22) | Activity (Mus musculus [1]) | Activity (Mus musculus [2]) | Activity (Mus musculus [3]) | Activity (Mus musculus [4]) | Activity (Mus musculus [5]) | Activity (Mus musculus [6])
1 | O=C1C=CC(O)(c2cc(=O)c3c(O)cc(O)cc3o2)C=C1 [PROTOAPIGENONE] | 5.5 µM | 1.7 µM | 0.71 µM | 6.13 µM | 7.77 µM | 22.1 µM | 3.93 µM | 7.66 µM | 6.79 µM | 8.11 µM | < 5% | Non-toxic | Non-toxic | Non-toxic | Non-toxic | 51.52% | 36.9%
2 | O=P1(N(CCCl)CCCl)NCCCO1 (stereo not given) [CYCLOPHOSPHAMIDE ANHYDROUS] | – | – | – | – | – | – | – | – | – | – | 41.7% | – | – | – | – | – | –
3 | O=C1C=CC(O)(c2cc(=O)cco2)C=C1 | 0.71 µM | 0.38 µM | 0.64 µM | 3.43 µM | 1.76 µM | 3.08 µM | 13.5 µM | 9.44 µM | 30 µM | 49.3 µM | 34.1% | Non-toxic | Non-toxic | Non-toxic | Non-toxic | Non-toxic | Non-toxic
